Screening results deposited in PubChem BioAssay by The Scripps Research Institute Molecular Screening Center.
Sampled rows, rich in hits. Any-hit rate of the full collection: about 2.5%.
OX1R antag-1 – antagonists of human orexin 1 receptor (OX1R) | 330,000 compounds, 1.8% hits | inhibition, % at 6.6 µM | OX1R-expressing cells, FRET antagonist read-out | Orexin/Hypocretin receptor type 1 (Homo sapiens), O43613; in the data active = inhibition mostly above about 38%, no sharp cut-off; inactive = mostly below about 40%;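 note: 0% = agonist challenge alone and 100% = reference antagonist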
TRPN1 ag – zebrafish TRPN1 channel agonists, primary screen, cell-based, HEK293, calcium fluorescence | transient receptor potential cation channel N1 (TRPN1/NompC), Danio rerio | HEK293 zebrafish TRPN1-YFP, Fluo-8 calcium fluorescence; 100% = response to 87 µM carbachol | activation, % at 3 µM | 220,000 compounds, 0.18% hits | AID 1424, 2008;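 active = activation above its plate's cutoff, the mean activation of test wells on that plate plus 3 SD, cut at about 19% in these data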;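 note: 0% = DMSO alone and 100% = 87 µM carbachol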
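Material: zebrafish TRPN1-YFP in HEK293 cells. Doses: one dose of 3 µM, 0.3% DMSO. Incubation: dye 1 h 37 °C plus 30 min RT. Measured by: intracellular calcium fluorescence with Fluo-8.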
CHO parental Ca – ATP-evoked calcium signal inhibitors, parental CHO, primary screen, counter-screen for OX1R antagonist project, cell-based, fluorescence, Fluo-8 calcium dye; inhibition, % at 5.6 µM; parental CHO-K1, ATP-induced calcium, Fluo-8 fluorescence; AID 463079, 2010; 330,000 compounds, 0.63% hits;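 active = inhibition above that plate's mean sample inhibition plus 3 SD, cut at about 26% in these data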;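 note: 0% = ATP-challenged DMSO wells and 100% = DMSO wells without ATP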
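Material: Parental CHO cells | Reagent: ATP | Compound dosing: Single nominal dose of 5.6 µM per compound | Detection: Intracellular calcium via Fluo-8 no-wash fluorescent dye | Read-out: % inhibition of ATP-induced calcium mobilization | Benchmarks: Low control ATP plus DMSO, high control DMSO only | Replicates: Singlicate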
TRPML3 ag – human TRPML3 channel agonists, primary screen, cell-based, HEK293 TRPML3-YFP, Fluo-8 calcium fluorescence, 3 µM | activation, % at 3 µM | 220,000 compounds, 0.29% hits | Mucolipin-3 (Homo sapiens), Q8TDD5 | 100% = the carbachol control signal;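 active = activation above its plate's cutoff, the mean activation of the plate's test wells plus 3 SD, cut at about 12% in these data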;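 note: 0% = DMSO only wells and 100% = carbachol wells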
Target sequence (Q8TDD5 whole entry, looked up): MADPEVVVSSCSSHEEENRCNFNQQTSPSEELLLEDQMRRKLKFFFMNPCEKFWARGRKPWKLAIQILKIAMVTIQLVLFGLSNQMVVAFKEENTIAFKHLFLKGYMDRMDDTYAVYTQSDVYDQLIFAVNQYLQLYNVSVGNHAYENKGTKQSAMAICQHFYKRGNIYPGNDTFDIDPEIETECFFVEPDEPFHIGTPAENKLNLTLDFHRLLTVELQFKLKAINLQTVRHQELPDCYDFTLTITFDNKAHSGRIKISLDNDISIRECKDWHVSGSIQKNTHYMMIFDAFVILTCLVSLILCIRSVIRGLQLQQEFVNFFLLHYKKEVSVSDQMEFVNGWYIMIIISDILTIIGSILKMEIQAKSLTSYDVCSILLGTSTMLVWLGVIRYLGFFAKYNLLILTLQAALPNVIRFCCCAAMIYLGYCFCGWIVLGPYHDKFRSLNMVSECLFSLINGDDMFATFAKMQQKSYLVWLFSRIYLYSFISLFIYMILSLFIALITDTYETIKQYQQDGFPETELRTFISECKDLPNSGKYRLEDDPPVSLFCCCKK
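Test system: TRPML3-YFP stable HEK293 cells. Doses: single point at 3 µM. Incubation: dye loading 1 h 37 °C then 30 min ambient, 125 s read. Signal: Fluo-8 calcium dye fluorescence, ex 470-495, em 515-575 nm. Measure: percent activation from peak-to-basal fluorescence ratio, scaled between DMSO and carbachol.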
OX1R antag-2 – OX1R (HCRTR1) antagonists, primary screen, fluorescence, CHO/OX1R cells, Fluo-8 calcium, orexin A; Orexin/Hypocretin receptor type 1 (Homo sapiens), O43613; inhibition, % at 5 µM; Fluo-8 calcium fluorescence; AID 434989, 2010; 330,000 compounds, 0.43% hits;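 active = inhibition above its plate's threshold, mean inhibition of all tested compounds on the plate plus 3 SD, cut at about 37% in these data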;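 note: 0% = orexin A challenge wells and 100% = SB-334867-A antagonist wells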
* hit, by the source's call; · = no result shown.

SMILES	OX1R antag-1	TRPN1 ag	CHO parental Ca	TRPML3 ag	OX1R antag-2
CCC(CO)Oc1cc(NCc2ccc(O)cc2)c2ncn(C(C)C)c2c1 (stereo not given)	2	·	-14	·	-24
FC(F)(F)c1nc(N2CCCC2)ncc1-c1nnnn1-c1ccccc1	25	0	40*	2	23
CCN(C(=O)Cn1cc(C(=O)C(=O)N2CCOCC2)c2ccccc21)c1ccccc1	15	·	-16	·	-13
COc1cc(/C=N/Nc2nncn2/N=C/c2ccc(O)c(OC)c2)ccc1O	68*	1	-11	1	-15
Cc1ccc(S(=O)(=O)NNC(=S)NC(=O)c2ccc([N+](=O)[O-])cc2)cc1	70*	1	-6	1	-19
CC[C@H](C)[C@@H](C(=O)NCCCCCCCCCCC(=O)N1CCN(C(=O)OC(C)(C)C)CC1)n1cc(CCCCCNC(=O)OC(C)(C)C)nn1	13	·	43*	·	32
OC(CNCCC1C=Nc2ccccc21)Cn1c2ccc(Cl)cc2c2cc(Cl)ccc21 (stereo not given)	3	2	56*	1	39
O=C(Cc1cccs1)Nc1cc(S(=O)(=O)N2CCCCC2)ccc1Cl	6	·	-31	·	-19
COc1ccc(CCNC(=O)C(NS(=O)(=O)c2ccc3c(c2)CCN3C(C)=O)C(C)C)cc1OC (stereo not given)	4	1	8	0	-15
O=C(Nc1nccs1)c1cc2c(s1)-c1ccccc1OC2	42	2	12	1	-2
COc1cccc(C(=O)NCCS(=O)(=O)NC(C)CCc2ccccc2)c1 (stereo not given)	25	·	-32	·	-28
O=C(NCCc1ccccc1)c1ccc2nc(-c3ccco3)c(-c3ccco3)nc2c1	26	0	-18	0	-20
CC(=O)Oc1ccc(/C=C2/Oc3ccccc3C2=O)cc1	6	0	49*	1	35
CCOc1ccc(-n2c(=S)sc3c(=O)[nH]c(SCC(=O)NCc4ccco4)nc32)cc1	18	0	0	0	12
O=C1CCC(C(=O)Nc2ccc(Cl)cc2)N1 (stereo not given)	1	·	-8	·	-19
COc1ccc(-c2noc(=O)n2Cc2ccccc2F)cc1	23	·	-5	·	4
CCN1/C(=C\c2ccc3cc(C)ccc3[n+]2CC)Sc2cc(C)c(C)cc21	·	15	·	9	·
CCCn1c(SCC(=O)Nc2cccc(F)c2)nc(O)cc1=O	-6	·	40*	·	79*
Cc1ccccc1NS(=O)(=O)c1ccc(NC(=O)CSCc2ccc(Br)cc2)cc1	23	0	31*	0	15
O=C(Nc1ccc(Cl)c(C(F)(F)F)c1)c1ccncc1	32	2	-12	1	-7
O=c1cc(-c2cccc([N+](=O)[O-])c2)[nH][nH]1	29	0	1	1	-5
COc1ccc(CCNC(=O)c2cc3c(C)nccc3[nH]c2=O)cc1OC	28	2	-7	1	-17
CC(=O)Nc1cccc(NC(=O)COC(=O)CO/N=C(\C)c2ccc3c(c2)OCO3)c1	74*	·	-8	·	22
CCN(CC)S(=O)(=O)c1cccc(NC(=O)CSc2nc3ccccc3[nH]2)c1	53*	6	31*	2	44*
CN(C)CCCN(C(=O)c1ccc([N+](=O)[O-])s1)c1nc2cc3c(cc2s1)OCCO3	78*	·	-12	·	-23
SMILES	OX1R antag-1	TRPN1 ag	CHO parental Ca	TRPML3 ag	OX1R antag-2
O=C(CNCc1ccccn1)Nc1ccc([N+](=O)[O-])cc1C(=O)Nc1ccccc1F	23	·	-3	·	-16
COc1cc2sc3ccc(-c4ccc(CN5CCOCC5)cc4)cc3c(=O)c2cc1OC	38	·	-25	·	-23
CC1=C(C(=O)Nc2cccc(C(=O)N3CCN(c4cccc(C(F)(F)F)c4)CC3)c2)SCCO1	9	·	40*	·	62*
CC(CCc1ccccc1)NC(=O)COC(=O)c1ccc(S(C)(=O)=O)c([N+](=O)[O-])c1 (stereo not given)	69*	2	18	1	6
Cc1ccc(S(=O)(=O)N2[C@@H](c3ccc(Br)cc3)C(C(=O)O)=CC[C@H]2c2ccc(C(C)C)cc2)cc1	20	·	75*	·	54*
CCOC(=O)c1c(C)oc2c1c(C(c1ccccc1)N1CCOCC1)c(O)c1ccccc12 (stereo not given)	62*	-1	-24	-1	-14
C=CCn1c(SCC(=O)c2cccs2)nc2sc(CC)cc2c1=O	34	1	56*	1	51*
